The source made the active and inactive calls.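 How the source made its calls: active means fitted curve reaching 35% inhibition at both 405 and 600 nm absorbance, in duplicate, within twice the top valid dose; inactive means the rest, including signal rising instead of falling.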

Our source for the AC35 and activity change, negative = inhibition values is PubChem BioAssay AID624011 (Broad Institute, 2012).

One assay concerns P. aeruginosa + EDDHA, pyoverdine absorbance 405 nm, 24-30 h. Briefly: bacterial growth inhibition with EDDHA chelator – absorbance 405 nm, dry powder, set 2, dose response (AID 624011).
Conditions: not given
In short, it runs like this: (§1)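 Signal: absorbance 405 nm (pyoverdine) / Assay system: Pseudomonas aeruginosa strain ATCC 15692, whole bacterial cells / Quantity: final OD600 0.0000005 / Reagent: EDDHA, 2 µM final / Compound dosing: threefold compound dilution series from 10 mM stock, pinned twice / Times: bacterial growth with compound 24-30 h at 37 °C, humidified / Buffer or medium: succinate M9 medium, pH 7.0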
Consider `N#CC(c1cccc(Cl)n1)c1ccc(Cl)cc1F` (configuration not stated), for which the AC35 is 19.6 µM. On the same count and under the same terms, next, `N#CC(c1ccc(Cl)cc1)c1cccc(C(F)(F)F)n1` (configuration not stated): 7.35 µM; `N#CC(c1cccc(C(F)(F)F)n1)c1ccc(Cl)cc1F` (configuration not stated): 26.2 µM. On the same count and under the same terms, the same measure for `COc1cccc(C(C#N)c2ccc(F)cc2)n1` (configuration not stated): > 50 µM (inactive); for `N#CC(c1ccc(Cl)cc1)c1cccc(Cl)n1` (configuration not stated): 18 µM.

`N#CC(c1ccc(Cl)cc1)c1ncccc1Cl` (configuration not stated): the AC35 is 33.6 µM. For `N#CC(c1ccc(F)cc1)c1cccc(C(F)(F)F)n1` (configuration not stated), the AC35 is 17.6 µM.

Tested on in another assay: not listed separately
Described as above. Conditions: P. aeruginosa + EDDHA, pyoverdine absorbance 405 nm, 24-30 h; at 50 µM (top of the series). In short, it runs like this: as §1
Take `N#CC(c1ccc(C(F)(F)F)c(Cl)n1)c1ccc(Cl)cc1F` (configuration not stated): the activity change, negative = inhibition was -8.56% (inactive).

Consider `N#Cc1cccc(C(C#N)c2ccc(Cl)cc2Cl)n1` (configuration not stated), for which the activity change, negative = inhibition is -7.16% (inactive).

As for `N#CC(c1cccc(Cl)n1)c1ccccc1OC(F)(F)F` (configuration not stated), the activity change, negative = inhibition was -13.5% (inactive). On the same count and under the same terms, the same measure for `N#CC(c1ccc(Cl)cc1)c1ccc(C(F)(F)F)c(Cl)n1` (configuration not stated): 1.79% (inactive). Same read-out and setting: the same measure for `Cc1ccc(C(C#N)c2ccc(Cl)cc2)nc1` (configuration not stated): -6.12% (inactive); for `CCCC(C#N)c1ccc(Cl)cc1` (configuration not stated): 1.22% (inactive). On the same count and under the same terms, the same measure for `N#CC(c1ccc(C(F)(F)F)cc1)c1cccc(C(F)(F)F)n1` (configuration not stated): 0.339% (inactive); for `N#CC(c1ccc(C(F)(F)F)cc1)c1ccc(C(F)(F)F)c(Cl)n1` (configuration not stated): 0.565% (inactive); for `N#Cc1ccc(C(C#N)c2ccc(Cl)cc2Cl)nc1` (configuration not stated): 3.9% (inactive). As for `N#CC(c1cccc(Cl)n1)c1ccc(Cl)cc1Cl` (configuration not stated), the activity change, negative = inhibition was -12.6% (inactive). Same read-out and setting: the same measure for `CCCCC(C#N)c1ccccc1OC(F)(F)F` (configuration not stated): 1.13% (inactive); for `Cc1ccc(C(C#N)c2ccc(Cl)cc2)nc1C#N` (configuration not stated): -8.79% (inactive); for `CCCCC(C#N)c1ccc(Cl)cc1Cl` (configuration not stated): 4.33% (inactive). Consider `N#CC(CC1CC1)c1ccc(Cl)cc1` (configuration not stated), for which the activity change, negative = inhibition is -6.92% (inactive). Still for that read-out and setting: the same measure for `N#CC(c1ccc(C(F)(F)F)cc1)c1cccc(Cl)n1` (configuration not stated): -7.8% (inactive).

In the case of `N#CC(c1ccc(C(F)(F)F)c(Cl)n1)c1ccccc1OC(F)(F)F` (configuration not stated), the activity change, negative = inhibition was 2.22% (inactive). Regarding `CC(C)CC(C#N)c1ccc(Cl)cc1` (configuration not stated), the activity change, negative = inhibition is 1.37% (inactive). On the same count and under the same terms, next, `CCCCC(C#N)c1ccc(F)cc1` (configuration not stated): -8.06% (inactive); `N#Cc1cccc(C(C#N)c2ccccc2OC(F)(F)F)n1` (configuration not stated): 4.18% (inactive). Same read-out and setting: the same measure for `N#Cc1cccc(C(C#N)c2ccc(Cl)cc2)n1` (configuration not stated): -11.7% (inactive). Still for that read-out and setting: next, `CCCCC(C#N)c1ccc(C(F)(F)F)cc1` (configuration not stated): -7.42% (inactive); `CCCCC(C#N)c1ccc(Cl)cc1` (configuration not stated): -0.942% (inactive).

With `N#Cc1ccc(C(C#N)c2ccc(Cl)cc2)nc1` (configuration not stated), the activity change, negative = inhibition is -6.67% (inactive).

Take `N#CC(c1cccc(C(F)(F)F)n1)c1ccccc1OC(F)(F)F` (configuration not stated): the activity change, negative = inhibition was -5.85% (inactive). The same measure, in the same setting: the same measure for `Cc1ccc(C(C#N)c2ccccc2OC(F)(F)F)nc1C#N` (configuration not stated): 1.92% (inactive). Turning to `N#CC(c1ccc(Cl)cc1Cl)c1ncccc1Cl` (configuration not stated), the activity change, negative = inhibition is 5.69% (inactive). Same read-out and setting: next, `CCCCC(C#N)c1ccc(Cl)cc1F` (configuration not stated): -9.53% (inactive); `N#CC(c1ccc(C(F)(F)F)c(Cl)n1)c1ccc(Cl)cc1Cl` (configuration not stated): 5.25% (inactive); `N#CC(c1ccc(Cl)cc1)c1ccc(C(F)(F)F)cn1` (configuration not stated): 5.88% (inactive). On the same count and under the same terms, next, `CC(C#N)(c1ccc(Cl)cc1)c1ccc(C(F)(F)F)cn1` (configuration not stated): -3.64% (inactive).
